In ChEMBL document CHEMBL1671636, “Role of ampD homologs in overproduction of AmpC in clinical isolates of Pseudomonas aeruginosa” (2008):
Converted amounts (≈) assume the structure as drawn.

Legend:
Format in all cases: functional
Pseudomonas aeruginosa [1] = experiment: Antimicrobial activity against Pseudomonas aeruginosa isolate PA24 obtained from patient with cystic fibrosis by agar dilution method
Pseudomonas aeruginosa [2] = experiment: Antimicrobial activity against Pseudomonas aeruginosa isolate TX292 obtained from patient with non-cystic fibrosis by agar dilution method
Pseudomonas aeruginosa [3] = experiment: Antimicrobial activity against Pseudomonas aeruginosa isolate PA113 obtained from patient with cystic fibrosis by agar dilution method
Pseudomonas aeruginosa [4] = experiment: Antimicrobial activity against Pseudomonas aeruginosa isolate PA22 obtained from patient with cystic fibrosis by agar dilution method
Pseudomonas aeruginosa [5] = experiment: Antimicrobial activity against Pseudomonas aeruginosa isolate GB61 obtained from patient with non-cystic fibrosis by Etest
Pseudomonas aeruginosa [6] = experiment: Antimicrobial activity against Pseudomonas aeruginosa isolate 164CD obtained from patient with non-cystic fibrosis by Etest
Pseudomonas aeruginosa [7] = experiment: Antimicrobial activity against Pseudomonas aeruginosa isolate PA367 obtained from patient with cystic fibrosis by agar dilution method
Pseudomonas aeruginosa [8] = experiment: Antimicrobial activity against Pseudomonas aeruginosa PAO1 by agar dilution method
Pseudomonas aeruginosa [9] = experiment: Antimicrobial activity against Pseudomonas aeruginosa isolate GB57 obtained from patient with non-cystic fibrosis by Etest
Pseudomonas aeruginosa [10] = experiment: Antimicrobial activity against Pseudomonas aeruginosa isolate TX291 obtained from patient with non-cystic fibrosis by agar dilution method
Pseudomonas aeruginosa [11] = experiment: Antimicrobial activity against Pseudomonas aeruginosa isolate GB57 obtained from patient with non-cystic fibrosis by broth microdilution method
Pseudomonas aeruginosa [12] = experiment: Antimicrobial activity against Pseudomonas aeruginosa isolate PA24 obtained from patient with cystic fibrosis harboring beta-lactamase AmpD1 12-nt deletion at nucleotide 5064908 and deletion of codons 144-147 by disk diffusion method
In short: (§1)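 Each ampD homolog gene, from PAO1 or the clinical isolate, was tested in a plasmid model system. An AmpD-deficient E. coli strain (JRG582) carrying an inducible genetic system was complemented with the gene. Read-out was the ceftazidime inhibition zone diameter in mm; lack of complementation gives a ceftazidime-resistant phenotype.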

Pseudomonas aeruginosa [13] = experiment: Antimicrobial activity against Pseudomonas aeruginosa isolate PA367 obtained from patient with cystic fibrosis harboring beta-lactamase AmpD1 Gly148ala and Asp183Tyr mutant by disk diffusion method; in short: as §1
Pseudomonas aeruginosa [14] = experiment: Antimicrobial activity against Pseudomonas aeruginosa isolate 164CD harboring beta-lactamase AmpD1 Leu32Pro, Gly46Ser, Gly148Ala mutant obtained from patient with non-cystic fibrosis by agar dilution method
Pseudomonas aeruginosa [15] = experiment: Antimicrobial activity against Pseudomonas aeruginosa PAO1 expressing beta-lactamase AmpD1 by disk diffusion method; in short: as §1
Pseudomonas aeruginosa [16] = experiment: Antimicrobial activity against Pseudomonas aeruginosa isolate PA24 obtained from patient with cystic fibrosis harboring beta-lactamase AmpDh3 Ala219Thr mutant by disk diffusion method; in short: as §1
Pseudomonas aeruginosa [17] = experiment: Antimicrobial activity against Pseudomonas aeruginosa isolate 164CD harboring beta-lactamase AmpDh3 Ile67Thr mutant obtained from patient with non-cystic fibrosis by agar dilution method
Pseudomonas aeruginosa [18] = experiment: Antimicrobial activity against Pseudomonas aeruginosa isolate PA113 harboring beta-lactamase AmpD1 Gly148Ala, Asp183Tyr mutant obtained from patient with cystic fibrosis by agar dilution method
Pseudomonas aeruginosa [19] = experiment: Antimicrobial activity against Pseudomonas aeruginosa isolate TX291 harboring beta-lactamase AmpDh3 Ala208Val mutant obtained from patient with non-cystic fibrosis by agar dilution method
Pseudomonas aeruginosa [20] = experiment: Antimicrobial activity against Pseudomonas aeruginosa isolate TX292 harboring beta-lactamase AmpD1 11-nt deletion at nt 5064907 and frameshift mutation obtained from patient with non-cystic fibrosis by agar dilution method
Pseudomonas aeruginosa [21] = experiment: Antimicrobial activity against Pseudomonas aeruginosa isolate 164CD obtained from patient with non-cystic fibrosis by agar dilution method
Pseudomonas aeruginosa [22] = experiment: Antimicrobial activity against Pseudomonas aeruginosa PAO1 expressing beta-lactamase AmpDh3 by disk diffusion method; in short: as §1
Pseudomonas aeruginosa [23] = experiment: Antimicrobial activity against Pseudomonas aeruginosa isolate GB61 harboring beta-lactamase AmpD1 Gly148Ala mutant obtained from patient with non-cystic fibrosis by Etest
Pseudomonas aeruginosa [24] = experiment: Antimicrobial activity against Pseudomonas aeruginosa isolate GB57 harboring beta-lactamase AmpD1 Val10Ile mutant obtained from patient with non-cystic fibrosis by Etest
Pseudomonas aeruginosa [25] = experiment: Antimicrobial activity against Pseudomonas aeruginosa isolate PA22 obtained from patient with cystic fibrosis harboring beta-lactamase AmpD1 Gly148ala and Asp183Tyr mutant by disk diffusion method; in short: as §1
Pseudomonas aeruginosa [26] = experiment: Antimicrobial activity against Pseudomonas aeruginosa isolate TX291 harboring beta-lactamase AmpD1 11-nt deletion at nt 5064907 and frameshift mutation obtained from patient with non-cystic fibrosis by agar dilution method
Pseudomonas aeruginosa [27] = experiment: Antimicrobial activity against Pseudomonas aeruginosa isolate PA22 obtained from patient with cystic fibrosis harboring beta-lactamase AmpDh3 Asp137Gly, Ala219Thr mutant by disk diffusion method; in short: as §1
Pseudomonas aeruginosa [28] = experiment: Antimicrobial activity against Pseudomonas aeruginosa PAO1 expressing beta-lactamase AmpDh2 by disk diffusion method; in short: as §1
Pseudomonas aeruginosa [29] = experiment: Antimicrobial activity against Pseudomonas aeruginosa isolate PA113 harboring beta-lactamase AmpDh3 Ala219Thr mutant obtained from patient with cystic fibrosis by agar dilution method
Pseudomonas aeruginosa [30] = experiment: Antimicrobial activity against Pseudomonas aeruginosa isolate GB61 obtained from patient with non-cystic fibrosis by broth microdilution method
Pseudomonas aeruginosa [31] = experiment: Antimicrobial activity against Pseudomonas aeruginosa isolate PA367 obtained from patient with cystic fibrosis harboring beta-lactamase AmpDh3 Asp137Gly, Ala219Thr mutant by disk diffusion method; in short: as §1
Pseudomonas aeruginosa [32] = experiment: Antimicrobial activity against Pseudomonas aeruginosa isolate PA24 obtained from patient with cystic fibrosis by agar dilution method in presence of beta-lactamase inhibitor Tazobactam
Pseudomonas aeruginosa [33] = experiment: Antimicrobial activity against Pseudomonas aeruginosa PAO1 by Etest
Pseudomonas aeruginosa [34] = experiment: Antimicrobial activity against Pseudomonas aeruginosa isolate PA367 obtained from patient with cystic fibrosis by agar dilution method in presence of beta-lactamase inhibitor Tazobactam
Pseudomonas aeruginosa [35] = experiment: Antimicrobial activity against Pseudomonas aeruginosa PAO1 by agar dilution method in presence of beta-lactamase inhibitor Tazobactam
Pseudomonas aeruginosa [36] = experiment: Antimicrobial activity against Pseudomonas aeruginosa isolate PA22 obtained from patient with cystic fibrosis by agar dilution method in presence of beta-lactamase inhibitor Tazobactam
Pseudomonas aeruginosa [37] = experiment: Antimicrobial activity against Pseudomonas aeruginosa isolate 164CD obtained from patient with non-cystic fibrosis by Etest in presence of beta-lactamase inhibitor Tazobactam
Pseudomonas aeruginosa [38] = experiment: Antimicrobial activity against Pseudomonas aeruginosa isolate GB61 obtained from patient with non-cystic fibrosis by Etest in presence of beta-lactamase inhibitor Tazobactam
Pseudomonas aeruginosa [39] = experiment: Antimicrobial activity against Pseudomonas aeruginosa isolate TX291 obtained from patient with non-cystic fibrosis by Etest in presence of beta-lactamase inhibitor Tazobactam
Pseudomonas aeruginosa [40] = experiment: Antimicrobial activity against Pseudomonas aeruginosa isolate PA113 obtained from patient with cystic fibrosis by agar dilution method in presence of beta-lactamase inhibitor Tazobactam
Pseudomonas aeruginosa [41] = experiment: Antimicrobial activity against Pseudomonas aeruginosa isolate GB57 obtained from patient with non-cystic fibrosis by Etest in presence of beta-lactamase inhibitor Tazobactam
Pseudomonas aeruginosa [42] = experiment: Antimicrobial activity against Pseudomonas aeruginosa isolate TX292 obtained from patient with non-cystic fibrosis by Etest in presence of beta-lactamase inhibitor Tazobactam

Compound	MIC (Pseudomonas aeruginosa [1])	MIC (Pseudomonas aeruginosa [2])	MIC (Pseudomonas aeruginosa [3])	MIC (Pseudomonas aeruginosa [4])	MIC (Pseudomonas aeruginosa [5])	MIC (Pseudomonas aeruginosa [6])	MIC (Pseudomonas aeruginosa [7])	MIC (Pseudomonas aeruginosa [8])	MIC (Pseudomonas aeruginosa [9])	MIC (Pseudomonas aeruginosa [10])	MIC (Pseudomonas aeruginosa [21])	other results
C[C@H]1[C@H](NC(=O)/C(=N\OC(C)(C)C(=O)O)c2csc(N)n2)C(=O)N1S(=O)(=O)O [AZTREONAM]	128 µg/mL (≈ 294 µM)	64 µg/mL (≈ 147 µM)	16 µg/mL (≈ 36.7 µM)	4 µg/mL (≈ 9.19 µM)	48 µg/mL (≈ 110 µM)	> 256 µg/mL	4 µg/mL (≈ 9.19 µM)	4 µg/mL (≈ 9.19 µM)	> 256 µg/mL	64 µg/mL (≈ 147 µM)	–	–
CO/N=C(\C(=O)N[C@@H]1C(=O)N2C(C(=O)[O-])=C(C[N+]3(C)CCCC3)CS[C@H]12)c1csc(N)n1 [CEFEPIME]	64 µg/mL (≈ 133 µM)	32 µg/mL (≈ 66.6 µM)	16 µg/mL (≈ 33.3 µM)	16 µg/mL (≈ 33.3 µM)	32 µg/mL (≈ 66.6 µM)	> 256 µg/mL	16 µg/mL (≈ 33.3 µM)	1 µg/mL (≈ 2.08 µM)	> 256 µg/mL	32 µg/mL (≈ 66.6 µM)	–	–
CC(C)(O/N=C(\C(=O)N[C@@H]1C(=O)N2C(C(=O)[O-])=C(C[n+]3ccccc3)CS[C@H]12)c1csc(N)n1)C(=O)O [CEFTAZIDIME]	128 µg/mL (≈ 234 µM)	32 µg/mL (≈ 58.5 µM)	32 µg/mL (≈ 58.5 µM)	16 µg/mL (≈ 29.3 µM)	–	–	32 µg/mL (≈ 58.5 µM)	1 µg/mL (≈ 1.83 µM)	–	32 µg/mL (≈ 58.5 µM)	128 µg/mL (≈ 234 µM)	MIC (Pseudomonas aeruginosa [11]): > 128 µg/mL; diameter of the inhibition zone (DIZ) (Pseudomonas aeruginosa [12]): 6 mm; diameter of the inhibition zone (DIZ) (Pseudomonas aeruginosa [13]): 8 mm; diameter of the inhibition zone (DIZ) (Pseudomonas aeruginosa [14]): 8 mm; diameter of the inhibition zone (DIZ) (Pseudomonas aeruginosa [15]): 17 mm; diameter of the inhibition zone (DIZ) (Pseudomonas aeruginosa [16]): 9 mm; diameter of the inhibition zone (DIZ) (Pseudomonas aeruginosa [17]): 10 mm; diameter of the inhibition zone (DIZ) (Pseudomonas aeruginosa [18]): 8 mm; diameter of the inhibition zone (DIZ) (Pseudomonas aeruginosa [19]): 8 mm; diameter of the inhibition zone (DIZ) (Pseudomonas aeruginosa [20]): 11 mm; diameter of the inhibition zone (DIZ) (Pseudomonas aeruginosa [22]): 18 mm; diameter of the inhibition zone (DIZ) (Pseudomonas aeruginosa [23]): 12 mm; diameter of the inhibition zone (DIZ) (Pseudomonas aeruginosa [24]): 10 mm; diameter of the inhibition zone (DIZ) (Pseudomonas aeruginosa [25]): 8 mm; diameter of the inhibition zone (DIZ) (Pseudomonas aeruginosa [26]): 11 mm; diameter of the inhibition zone (DIZ) (Pseudomonas aeruginosa [27]): 10 mm; diameter of the inhibition zone (DIZ) (Pseudomonas aeruginosa [28]): 6 mm; diameter of the inhibition zone (DIZ) (Pseudomonas aeruginosa [29]): 9 mm; MIC (Pseudomonas aeruginosa [30]): 128 µg/mL (≈ 234 µM); diameter of the inhibition zone (DIZ) (Pseudomonas aeruginosa [31]): 10 mm
CCN1CCN(C(=O)N[C@@H](C(=O)N[C@@H]2C(=O)N3[C@@H]2SC(C)(C)[C@@H]3C(=O)O)c2ccccc2)C(=O)C1=O [PIPERACILLIN]	256 µg/mL (≈ 495 µM)	256 µg/mL (≈ 495 µM)	128 µg/mL (≈ 247 µM)	128 µg/mL (≈ 247 µM)	> 256 µg/mL	–	64 µg/mL (≈ 124 µM)	–	> 256 µg/mL	256 µg/mL (≈ 495 µM)	> 1020 µg/mL	MIC (Pseudomonas aeruginosa [32]): 128 µg/mL; MIC (Pseudomonas aeruginosa [33]): 4 µg/mL (≈ 7.73 µM); MIC (Pseudomonas aeruginosa [34]): 64 µg/mL; MIC (Pseudomonas aeruginosa [35]): 4 µg/mL; MIC (Pseudomonas aeruginosa [36]): 64 µg/mL; MIC (Pseudomonas aeruginosa [37]): > 256 µg/mL; MIC (Pseudomonas aeruginosa [38]): > 256 µg/mL; MIC (Pseudomonas aeruginosa [39]): > 256 µg/mL; MIC (Pseudomonas aeruginosa [40]): 64 µg/mL; MIC (Pseudomonas aeruginosa [41]): > 256 µg/mL; MIC (Pseudomonas aeruginosa [42]): > 256 µg/mL
